Published values gathered from unrelated publications.
Compare with care: the assays were run in different laboratories.
Target: Rho-associated protein kinase 2 (ROCK2, Homo sapiens, UniProt O75116)

Cn1cncc1[C@@](O)(COc1ccc(C#N)cc1-c1ccc(OC(F)(F)F)cc1)c1ccc(C#N)cc1  remaining binding (cell-free assay; competition with immobilised ligand; 1 µM): 100%
C#Cc1n[nH]c2c(-c3cn(C(C)c4ccccn4)c(=O)[nH]c3=O)cc(F)cc12 (stereo not drawn)  inhibition (enzyme activity; inhibitor; 1 µM): 4.2%
Cc1nn(C)cc1-c1nc2c(N3CCN(Cc4ccc(Cl)cc4)CC3)c(Cl)cnc2[nH]1  remaining binding (binding; competition with immobilised ligand; 1 µM): 35%
CC(C)(C)c1cc(C=C(C#N)C#N)cc(Br)c1O  remaining activity (enzyme activity; inhibitor; 0.5 µM): 95.6%
C#Cc1n[nH]c2c(-c3cn([C@@H](C)c4ccccc4)c(=O)[nH]c3=O)cc(F)cc12  inhibition (enzyme activity; inhibitor; 0.1 µM): 3%
N#CC1(c2ccccn2)CCN(Cc2cc(C(=O)O)c(=O)n3ccccc23)CC1  remaining binding (cell-free assay; competition with immobilised ligand; 1 µM): 85%
COc1ncccc1-c1cnn2ccc(N3CCN(C(=O)OC(C)C)CC3)nc12  remaining binding (binding; competition with immobilised ligand; 1 µM): 86%
COc1cc(Nc2ncc(F)c(Nc3ccc4c(n3)NC(=O)C(C)(C)O4)n2)cc(OC)c1OC  inhibition (binding; 10 µM): 86%
Cn1cc(-c2cccc(N3CCc4c(sc5c4CC(C)(C)C5)C3=O)c2CO)cc(Nc2ccncn2)c1=O  inhibition (enzyme activity; inhibitor; 1 µM): 1%
O=c1[nH]c2ccccc2n1C1CCN(Cc2ccc(-c3[nH]c4cc5ncnc5cc4nc3-c3ccccc3)cc2)CC1  remaining signal (cell-free assay; 0.5 µM): 109%
Cn1cc(-c2cc(F)cc(N3CCn4c(cc5c4CCCC5)C3=O)c2CO)cc(Nc2ccc(N3CCN(C4COC4)CC3)cn2)c1=O  inhibition (enzyme activity; inhibitor; 0.1 µM): 1%
Nc1ncc(-c2nc(N3CCOCC3)nc(N3CCOCC3)n2)c(C(F)F)n1  remaining binding (binding; competition with immobilised ligand; 10 µM): 100%
